# Data reported in ChEMBL document CHEMBL5661968, “Antitumor activity of ZSTK474, a new phosphatidylinositol 3-kinase inhibitor” (J Natl Cancer Inst, 2006).
# The source made the active and inactive calls. The rule behind the calls is not given here.
# Assays:
# B16-F10 [1] = assay: Antitumor activity against mouse B16-F10 cells implanted in BDF1 mouse assessed as tumor size relative to control (T/C) at 12 mg/kg, iv administered on day 0 measured after 14 days; conditions: 336 h
# B16-F10 [2] = assay: Antitumor activity against mouse B16-F10 cells implanted in BDF1 mouse assessed as tumor growth inhibition at 50 mg/kg, po administered on day 0,3 and 7 measured after 14 days; format: functional; conditions: B16-F10, 336 h, time 14 day, read-out: TGI
# Outline: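 Male BDF1 mice given 5 × 10^5 B16F10 melanoma cells subcutaneously; dosing began 7 days after inoculation (day 0) in random groups of seven. Tumours were measured by calipers, with TV = (L × W²)/2 and RTV = TVn/TV0. T/C% on day 14 = 100 × mean RTV treated / mean RTV control. Body weight was also recorded.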
# B16-F10 [3] = assay: Antitumor activity against mouse B16-F10 cells implanted in BDF1 mouse assessed as tumor size relative to control (T/C) at 100 mg/kg, iv administered on day 0,3 and 7 measured after 14 days; conditions: 336 h
# OVCAR-4 = assay: Growth inhibition of human OVCAR-4 cells measured after 48 hrs by sulforhodamine B assay; format: functional
# Outline: (§1)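 JFCR39 panel lines were grown in RPMI 1640 with 5% FBS, penicillin and streptomycin at 37 °C in 5% CO2. After 48 h of drug exposure, total cellular protein was measured by sulforhodamine B staining. GI50 was calculated by a previously described method.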
# SK-OV-3 = assay: Growth inhibition of human SK-OV-3 cells measured after 48 hrs by sulforhodamine B assay; format: functional
# Outline: as §1
# KM12 = assay: Growth inhibition of human KM12 cells measured after 48 hrs by sulforhodamine B assay; format: functional
# Outline: as §1
# NCI-H226 = assay: Growth inhibition of human NCI-H226 cells measured after 48 hrs by sulforhodamine B assay; format: functional
# Outline: as §1
# MKN-74 = assay: Growth inhibition of human MKN74 cells measured after 48 hrs by sulforhodamine B assay; format: functional
# Outline: as §1
# [4] = Growth inhibition of human HBC5 cells measured after 48 hrs by sulforhodamine B assay; format: functional
# Outline: as §1
# RXF 631 = assay: Growth inhibition of human RXF 631 cells measured after 48 hrs by sulforhodamine B assay; format: functional
# Outline: as §1
# [5] = Inhibition of PI3K in human A549 cell lysate preincubated with compound for 5 mins followed by [gamma-32p]-ATP addition measured after 20 mins by immunoprecipitation based liquid scintillation spectroscopic analysis; format: subcellular
# Outline: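 PI3K immunoprecipitated with anti-p85 polyclonal antibody and protein G–agarose from A549 lysate (2–4 mg/mL protein), washed, suspended in buffer C (100 mM NaCl, 20 mM Tris pH 7.5) with 200 μg/mL phosphatidylinositol; compound preincubated 5 min at 25 °C; reaction started with [γ-32P]ATP (20 μM final) and 20 mM MgCl2, run 20 min at 25 °C; PI3P separated by TLC, counted by scintillation; activity as % of no-compound cpm.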
# SF-295 = assay: Growth inhibition of human SF-295 cells measured after 48 hrs by sulforhodamine B assay; format: functional
# Outline: as §1
# HCT-116 = assay: Growth inhibition of human HCT-116 cells measured after 48 hrs by sulforhodamine B assay; format: functional
# Outline: as §1
# [6] = Growth inhibition of human HBC4 cells measured after 48 hrs by sulforhodamine B assay; format: functional
# Outline: as §1
# St-4 = assay: Growth inhibition of human St-4 cells measured after 48 hrs by sulforhodamine B assay; format: functional
# Outline: as §1
# NCI-H23 = assay: Growth inhibition of human NCI-H23 cells measured after 48 hrs by sulforhodamine B assay; format: functional
# Outline: as §1
# MDA-MB-231 = assay: Growth inhibition of human MDA-MB-231 cells measured after 48 hrs by sulforhodamine B assay; format: functional
# Outline: as §1
# LOX IMVI = assay: Growth inhibition of human LOX IMVI cells measured after 48 hrs by sulforhodamine B assay; format: functional
# Outline: as §1
# U-251 = assay: Growth inhibition of human U-251 cells measured after 48 hrs by sulforhodamine B assay; format: functional
# Outline: as §1
# SNB-75 = assay: Growth inhibition of human SNB-75 cells measured after 48 hrs by sulforhodamine B assay; format: functional
# Outline: as §1
# OVCAR-3 = assay: Growth inhibition of human OVCAR-3 cells measured after 48 hrs by sulforhodamine B assay; format: functional
# Outline: as §1
# DMS-114 = assay: Growth inhibition of human DMS-114 cells measured after 48 hrs by sulforhodamine B assay; format: functional
# Outline: as §1
# HCC 2998 = assay: Growth inhibition of human HCC 2998 cells measured after 48 hrs by sulforhodamine B assay; format: functional
# Outline: as §1
# MKN-45 = assay: Growth inhibition of human MKN-45 cells measured after 48 hrs by sulforhodamine B assay; format: functional
# Outline: as §1
# DU-145 = assay: Growth inhibition of human DU-145 cells measured after 48 hrs by sulforhodamine B assay; format: functional
# Outline: as §1
# A549 [7] = assay: Growth inhibition of human A549 cells measured after 48 hrs by sulforhodamine B assay; format: functional
# Outline: as §1
# [8] = Growth inhibition of human BSY1 cells measured after 48 hrs by sulforhodamine B assay; format: functional; conditions: BSY-1
# Outline: as §1
# NCI-H522 = assay: Growth inhibition of human NCI-H522 cells measured after 48 hrs by sulforhodamine B assay; format: functional
# Outline: as §1
# ACHN = assay: Growth inhibition of human ACHN cells measured after 48 hrs by sulforhodamine B assay; format: functional
# Outline: as §1
# SF-539 = assay: Growth inhibition of human SF-539 cells measured after 48 hrs by sulforhodamine B assay; format: functional
# Outline: as §1
# OVCAR-5 = assay: Growth inhibition of human OVCAR-5 cells measured after 48 hrs by sulforhodamine B assay; format: functional
# Outline: as §1
# MKN-7 = assay: Growth inhibition of human MKN-7 cells measured after 48 hrs by sulforhodamine B assay; format: functional
# Outline: as §1
# DMS-273 = assay: Growth inhibition of human DMS-273 cells measured after 48 hrs by sulforhodamine B assay; format: functional
# Outline: as §1
# MKN-28 = assay: Growth inhibition of human MKN-28 cells measured after 48 hrs by sulforhodamine B assay; format: functional
# Outline: as §1
# HCT-15 = assay: Growth inhibition of human HCT-15 cells measured after 48 hrs by sulforhodamine B assay; format: functional
# Outline: as §1
# PC-3 = assay: Growth inhibition of human PC-3 cells measured after 48 hrs by sulforhodamine B assay; format: functional
# Outline: as §1
# OVCAR-8 = assay: Growth inhibition of human OVCAR-8 cells measured after 48 hrs by sulforhodamine B assay; format: functional
# Outline: as §1
# SNB-78 = assay: Growth inhibition of human SNB-78 cells measured after 48 hrs by sulforhodamine B assay; format: functional
# Outline: as §1
# NCI-H460 = assay: Growth inhibition of human NCI-H460 cells measured after 48 hrs by sulforhodamine B assay; format: functional
# Outline: as §1
# SF-268 = assay: Growth inhibition of human SF-268 cells measured after 48 hrs by sulforhodamine B assay; format: functional
# Outline: as §1
# MKN-1 = assay: Growth inhibition of human MKN-1 cells measured after 48 hrs by sulforhodamine B assay; format: functional
# Outline: as §1
# [9] = Residual PI3K activity in human A549 cell lysate at 1 uM preincubated with compound for 5 mins followed by [gamma-32p]-ATP addition measured after 20 mins by immunoprecipitation based liquid scintillation spectroscopic analysis relative to control; conditions: A549, 25 min
# HT-29 = assay: Growth inhibition of human HT-29 cells measured after 48 hrs by sulforhodamine B assay; format: functional
# Outline: as §1
# A549 [10] = assay: Irreversible inhibition of PI3K in human A549 cell lysate at 1 uM preincubated with compound for 5 mins followed by [gamma-32p]-ATP addition measured after 20 mins by immunoprecipitation based liquid scintillation spectroscopic analysis; format: subcellular; conditions: time 25.0 min
# Outline: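 Class Ia PI3K was immunoprecipitated with anti-p85 antibody from A549 lysate and preincubated 5 min with compound at 1 μM. The mix was split: one aliquot washed four times (100 mM NaCl, 20 mM Tris pH 7.5), the other unwashed. Each aliquot was assayed with phosphatidylinositol 200 μg/mL, [γ-32P]ATP 20 μM final and MgCl2 20 mM final, 25 °C for 20 min. PI3P was separated by TLC, scraped and counted by scintillation, expressed as % of no-compound cpm.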
structure (smiles),measurement,setting,value
COc1cccc2c1C(=O)c1c(O)c3c(c(O)c1C2=O)C[C@@](O)(C(=O)CO)C[C@@H]3O[C@H]1C[C@H](N)[C@H](O)[C@H](C)O1 [DOXORUBICIN],T/C at 12 mg/kg,B16-F10 [1],24%
O=c1[nH]cc(F)c(=O)[nH]1 [FLUOROURACIL],inhibition in vivo at 50 mg/kg,B16-F10 [2],68.3%
CCc1c2c(nc3ccc(OC(=O)N4CCC(N5CCCCC5)CC4)cc13)-c1cc3c(c(=O)n1C2)COC(=O)[C@]3(O)CC [IRINOTECAN],T/C at 100 mg/kg,B16-F10 [3],96%
O=c1cc(N2CCOCC2)oc2c(-c3ccccc3)cccc12 [LY-294002],GI50,OVCAR-4,4.27 µM
same,GI50,SK-OV-3,14.1 µM
same,GI50,KM12,15.5 µM
same,GI50,NCI-H226,4.37 µM
same,GI50,MKN-74,18.2 µM
same,GI50,[4],3.98 µM
same,GI50,RXF 631,5.5 µM
same,IC50,[5],0.79 µM
same,GI50,SF-295,3.24 µM
same,GI50,HCT-116,15.1 µM
same,GI50,[6],8.71 µM
same,GI50,St-4,20.9 µM
same,GI50,NCI-H23,16.6 µM
same,GI50,MDA-MB-231,5.37 µM
same,GI50,LOX IMVI,6.17 µM
same,GI50,U-251,15.5 µM
same,GI50,SNB-75,2.57 µM
same,GI50,OVCAR-3,5.75 µM
same,GI50,DMS-114,2.95 µM
same,GI50,HCC 2998,10.5 µM
same,GI50,MKN-45,7.08 µM
same,GI50,DU-145,10 µM
same,GI50,A549 [7],6.03 µM
same,GI50,[8],5.01 µM
same,GI50,NCI-H522,3.24 µM
same,GI50,ACHN,10 µM
same,GI50,SF-539,3.09 µM
same,GI50,OVCAR-5,8.13 µM
same,GI50,MKN-7,24 µM
same,GI50,DMS-273,6.03 µM
same,GI50,MKN-28,24.5 µM
same,GI50,HCT-15,9.77 µM
same,GI50,PC-3,1.78 µM
same,GI50,OVCAR-8,10 µM
same,GI50,SNB-78,2.57 µM
same,GI50,NCI-H460,17 µM
same,GI50,SF-268,6.61 µM
same,GI50,MKN-1,10.5 µM
same,"level, % of control at 1 µM",[9],44.6%
same,GI50,HT-29,15.1 µM
COC[C@H]1OC(=O)c2coc3c2[C@@]1(C)C1=C(C3=O)[C@@H]2CCC(=O)[C@@]2(C)C[C@H]1OC(C)=O [WORTMANNIN],IC50,[5],0.011 µM
same,inhibition,A549 [10],Active
